# KCNQ1 block – inhibitors of human KCNQ1 channel, primary screen, cell-based, thallium flux, high-throughput; Potassium voltage-gated channel subfamily KQT member 1 (Homo sapiens), P51787; CHO-K1 KCNQ1, FluxOR thallium flux fluorescence; hits give high values; B-score at 10 µM; 1.3% of 310,000 active; AID 2642, 2010;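 active = compounds whose thallium flux B-score, printed positive for inhibition, exceeds three library SD while starting fluorescence stays within three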;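 note: channel opened by potassium depolarization with thallium stimulus after 20 min compound exposure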
# hERG rescue – hERG rescue from dofetilide block, primary screen, cell-based, CHO-hERG, FluxOR thallium flux, dofetilide IC70; 0.51% of 310,000 active; dofetilide IC70 present; Voltage-gated inwardly rectifying potassium channel KCNH2 (Homo sapiens), Q12809; AID 1511, 2009; activation (rescue from dofetilide block), less the hit threshold, % at 10 µM;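 active = activation above the mean of controls blocked by dofetilide plus 5 SD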;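 note: thallium influx through hERG after potassium depolarization seen as dye fluorescence rise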
# KCNK3 inh – human KCNK3 channel inhibitors, primary screen, CHO cells, FluxOR thallium flux, B-score; Potassium channel subfamily K member 3 (Homo sapiens), O14649; FluxOR fluorescence; hits give low values; B-score at 10 µM; 0.84% of 340,000 active; AID 602410, 2012;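 active = B-score under library mean minus 4 SD, starting fluorescence ratio at most library mean plus 5 SD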;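 note: more negative B-score means stronger inhibition of thallium flux through KCNK3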
# Target sequence (O14649 whole entry, looked up): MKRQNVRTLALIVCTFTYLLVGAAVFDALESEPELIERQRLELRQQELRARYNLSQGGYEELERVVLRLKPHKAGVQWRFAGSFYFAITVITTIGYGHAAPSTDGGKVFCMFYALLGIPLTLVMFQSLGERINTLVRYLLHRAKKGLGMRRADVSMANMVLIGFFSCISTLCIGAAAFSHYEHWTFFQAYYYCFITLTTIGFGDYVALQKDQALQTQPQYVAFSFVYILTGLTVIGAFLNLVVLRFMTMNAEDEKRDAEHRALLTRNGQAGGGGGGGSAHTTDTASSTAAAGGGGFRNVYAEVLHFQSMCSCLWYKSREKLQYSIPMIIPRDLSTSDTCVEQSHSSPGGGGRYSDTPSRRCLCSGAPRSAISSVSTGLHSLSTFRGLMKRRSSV
# KCNQ1 act – potentiators or activators of KCNQ1 channel, primary screen, cell-based, thallium flux, high-throughput; Potassium voltage-gated channel subfamily KQT member 1 (Homo sapiens), P51787; CHO-K1 KCNQ1, thallium flux FluxOR fluorescence; hits give high values; B-score at 10 µM; 0.35% of 310,000 active; AID 2648, 2010;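 active = fluorescence ratio B-score, a plate-corrected score, at least three library SD, with initial intensity B-score within 5 SD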
#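 System: Stable KCNQ1 CHO-K1 line | Incubation: 90 min dye loading and 20 min compound exposure, both at room temperature | Measure: Ratio B score | Medium: Assay buffer for compound exposure, DMSO matched across wells | Compound dosing: Single-concentration screen | Probe or stimulus: K+/Tl+ depolarizing stimulus | Measured by: Kinetic FluxOR fluorescence, 10 s baseline plus 110 s post-stimulus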
# KCNK9 block – KCNK9 potassium channel inhibitors, primary screen, HEK293 cells, thallium flux | B-score at 10 µM | FluxOR thallium flux fluorescence; hits give low values | 1.2% of 310,000 active | Potassium channel subfamily K member 9 (Homo sapiens), Q9NPC2;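 active = ratio B-score over 3 SD below the library mean, with starting fluorescence within 5 SD of its mean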;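 note: negative B-score means less thallium flux so channel inhibition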
# Target sequence (Q9NPC2 whole entry, looked up): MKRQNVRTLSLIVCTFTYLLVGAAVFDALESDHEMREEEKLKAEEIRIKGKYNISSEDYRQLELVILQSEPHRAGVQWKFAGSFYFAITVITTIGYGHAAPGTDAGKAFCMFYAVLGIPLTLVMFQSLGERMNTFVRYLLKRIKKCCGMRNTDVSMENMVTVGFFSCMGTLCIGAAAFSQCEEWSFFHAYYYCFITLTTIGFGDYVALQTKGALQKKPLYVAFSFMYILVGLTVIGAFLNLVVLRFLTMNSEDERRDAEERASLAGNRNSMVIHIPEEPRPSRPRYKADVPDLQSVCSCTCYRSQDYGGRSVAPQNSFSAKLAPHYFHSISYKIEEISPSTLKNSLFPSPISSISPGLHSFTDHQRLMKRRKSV
# PHOSPHO1 inh – PubChem AID 1565 | 1.1% of 290,000 active | Phosphoethanolamine/phosphocholine phosphatase (Homo sapiens), Q8TCT1 | inhibition, % at 13.3 µM | recombinant PHOSPHO1, absorbance phosphatase assay; in the data active = inhibition above about 60%
# KCNQ1 block val – KCNQ1 potassium channel inhibitors, confirmation, cell-based, Tl flux, duplicate; KCNQ1 cell line, FluxOR thallium flux fluorescence; shares compounds with KCNQ1 block; inhibition, % at 10 µM; 93% of 1,600 active;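 active = primary screen active, with duplicate mean exceeding buffer control mean plus 3 SD of buffer wells, cut at about 28% in these data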;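 note: 0% = buffer control ratio and 100% = XE991 inhibitor control ratio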
# CHO Tl flux – thallium flux effects in parental CHO cells, counter-screen for KCNQ1 inhibitor project, cell-based, Tl flux | shares compounds with KCNQ1 block | parental CHO-K1, FluxOR thallium flux fluorescence ratio; hits give low values; zero means no signal rise above baseline | fluorescence ratio (Tl flux) at 10 µM | 21% of 1,600 active;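 active = mean of duplicate thallium-flux fluorescence ratios in parental host cells more than 5 SD below the buffer control mean, cut at about 0.38 in these data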;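 note: ratio is peak minus minimum fluorescence divided by baseline fluorescence; actives read low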
# KCNQ1 ephys val – KCNQ1 channel inhibitors, confirmation, orthogonal assay, cell-based, automated electrophysiology; 20% of 490 active; calls only at 10 µM; KCNQ1-CHO cells, automated patch clamp current; shares compounds with KCNQ1 block;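 active = KCNQ1 current drop exceeding 3 SD of negative control wells, seen in both duplicate runs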;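 note: steady state current during a 2 s step from -80 to +40 mV; negative values mean current inhibition and positive values mean potentiation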
# KCNQ2 spec – KCNQ2 channel inhibition, selectivity assay for KCNQ1 inhibitor project, cell-based | shares compounds with KCNQ1 block | KCNQ2 cells, FluxOR thallium flux fluorescence | inhibition, % at 10 µM | 71% of 1,600 active | AID 651746, 2012;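 active = mean percent inhibition of the KCNQ2 thallium signal more than 5 SD above the buffer-only control wells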;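 note: KCNQ2 expressed in CHO cells; 0% = buffer control wells and 100% = XE-991 inhibitor control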
# KCNQ1 KCNE1 spec – KCNQ1/KCNE1 channel inhibition, selectivity assay for KCNQ1 inhibitor project, CHO-K1 cells, thallium flux, FluxOR. shares compounds with KCNQ1 block. AID 652147, 2013. inhibition, % at 10 µM. 77% of 1,600 active. FluxOR thallium flux fluorescence;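 active = mean percent inhibition of duplicate wells above the buffer-only control mean plus 3 SD of those controls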;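 note: 0% = buffer only wells and 100% = XE-991 inhibitor control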
# KCNK9 block conf – KCNK9 potassium channel inhibitors, confirmation, HEK293 cells, thallium flux, duplicate; inhibition, % at 10 µM; shares compounds with KCNK9 block; FluxOR thallium flux fluorescence; AID 492992, 2010; 43% of 4,900 active;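 active = thallium signal inhibited by more than 5 SD of the compound-free buffer control wells, on both duplicate plates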;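 note: 0% = assay buffer control wells without compound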
# Kir2-1 spec – mouse Kir2.1 channel inhibition, confirmation, selectivity assay for KCNK9 modulator project, cell-based, HEK293, thallium flux. shares compounds with KCNK9 block. Kir2.1 cells, FluxOR thallium flux fluorescence. inhibition, % at 10 µM. 4% of 4,900 active. AID 492993, 2010;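 active = thallium signal drop more than 5 SD beyond the mean of the no-compound control wells, seen in both duplicate plates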;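 note: signal is fluorescence rise after thallium addition divided by baseline fluorescence; plate controls were assay buffer only for no effect and full block by chlorpromazine control for full effect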
# HEK293 Tl ctr – thallium flux in non-induced HEK293 cells, confirmation, counter-screen for KCNK9 inhibitor project, cell-based, second counter screen, non-induced KCNK9-HEK293 | FluxOR thallium flux | shares compounds with KCNK9 block | inhibition, % at 10 µM | 40% of 4,900 active;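 active = thallium signal drop beyond 5 SD of the untreated control mean, on both duplicate plates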;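 note: plate controls were buffer only IC0 wells for no effect and SID17386958 at its maximal inhibitory level for full effect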
# KCNK3 confirm – retest of human KCNK3 channel inhibitors, confirmation, CHO cells, FluxOR thallium flux, triplicate. FluxOR fluorescence; 0% buffer, 100% carvedilol maximal block. ratio percent of control, % at 10 µM. shares compounds with KCNK3 inh. AID 651638, 2012. 99% of 2,400 active;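 active = ratio percent of control, averaged over triplicates, above buffer control mean plus 5 SD, cut at about 64% in these data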;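 note: ratio is the fluorescence rise from min to max over baseline after thallium stimulus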
# KCNK3 uninduced – thallium flux inhibition in non-induced cells, primary screen, counter-screen for KCNK3 inhibitor project, cell-based, non-induced KCNK3 line, FluxOR thallium, triplicate. shares compounds with KCNK3 inh. non-induced KCNK3 parental cells; hits give low values. thallium flux ratio (lower = more inhibition) at 10 µM. 40% of 2,400 active. AID 651747, 2012;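 active = thallium flux ratio, averaged over three wells, more than 5 SD below the buffer control mean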;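 note: host cells are CHO cells without KCNK3 induction; ratio is peak minus trough fluorescence over baseline then normalized to buffer controls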
# * marks the source's active call; other numbers are inactive results; i = inactive; · = not tested or not shown; + = active, no number. This is a sample that favours compounds with a hit; in the whole collection about 4% have one here.
SMILES,KCNQ1 block,hERG rescue,KCNK3 inh,KCNQ1 act,KCNK9 block,PHOSPHO1 inh,others
CCOC(=O)c1ccccc1NC(=O)c1c(O)c2ccccc2n(CC)c1=O,i,-4,-9.5*,i,i,-14,KCNK3 confirm=112*;KCNK3 uninduced=i
c1ccc(-[n+]2nc(Nc3cccc4ccccc34)sc2-c2c3ccccc3cc3ccccc23)cc1,·,·,i,·,·,·,
Cc1ccc(Cl)cc1N1CCN(C(=O)c2cc3c(=O)n(C)c4ccccc4c3n2C)CC1,15*,-12,-16*,i,i,-7,KCNQ1 block val=120*;CHO Tl flux=0.4;KCNQ1 ephys val=i;KCNQ2 spec=126%*;KCNQ1 KCNE1 spec=i;KCNK3 confirm=137*;KCNK3 uninduced=i
Clc1cccc(CNCC2CCCO2)c1Cl (stereo unspecified),i,0,i,i,i,34,
CCOC(=O)C1(CCc2ccccc2)CCN(Cc2cc(OC)c(OC)cc2OC)CC1,i,-14,i,i,i,35,KCNK9 block conf=i;Kir2-1 spec=i;HEK293 Tl ctr=i
Cc1ccc(C(=O)O/N=C/c2c(C(F)(F)F)nn(C)c2Sc2ccc(Cl)cc2)cc1,i,-7,i,i,i,-8,KCNK9 block conf=i;Kir2-1 spec=i;HEK293 Tl ctr=i
COC(=O)c1nn(-c2ccccc2)c(Cl)c1/C=N/OCc1ccc(Cl)cc1Cl,i,-8,i,i,i,12,KCNK9 block conf=i;Kir2-1 spec=i;HEK293 Tl ctr=i
Cc1ccc(NC(=O)c2oc3ccccc3c2NC(=O)C2CCCO2)cc1C (stereo unspecified),i,-20,i,i,i,38,KCNK9 block conf=i;Kir2-1 spec=i;HEK293 Tl ctr=i
Cc1ccc(-n2c(N)c(C(=O)NCc3ccco3)sc2=S)cc1,i,-5,i,i,i,23,
COC(=O)c1ccc(-n2cc(-c3ccc(OC)cc3)[nH]c2=S)cc1,·,·,i,·,·,-3,
CC1=Nc2ccccc2/C1=C/c1sc(=S)n(-c2cccc(C(=O)O)c2)c1O,15*,4,-11*,i,i,-30,KCNQ1 block val=106*;CHO Tl flux=0.34*;KCNQ2 spec=i;KCNQ1 KCNE1 spec=i;KCNK3 confirm=145*;KCNK3 uninduced=0.11*
O=C(NNc1ncccc1-n1cccc1)c1ccc(Cl)cc1,i,-5,i,i,i,39,
COc1cccc(C2=Nn3c(nnc3-c3ccccc3O)SC2)c1,i,-15,i,i,i,36,
COc1cc(C)c(/C=C(\C#N)C(=O)Nc2cccc(C)c2)cc1C(C)C,i,-4,i,i,i,-19,KCNK9 block conf=i;Kir2-1 spec=i;HEK293 Tl ctr=i
Cc1ccc(S(=O)(=O)Nc2cc(C(C)C)c(O)cc2C)cc1,i,-10,i,i,i,23,
Cc1csc2c(N3CCN(C(=O)c4ccc(C(C)(C)C)cc4)CC3)ncnc12,9*,-21,-9.8*,i,i,34,KCNQ1 block val=138*;CHO Tl flux=0.3*;KCNQ2 spec=137%*;KCNQ1 KCNE1 spec=170%*;KCNK3 confirm=130*;KCNK3 uninduced=i
Cc1nnc(SCC(=O)Nc2ccccc2F)n1-c1ccc(F)cc1,i,-9,i,i,i,29,
CCC(C(=O)Nc1cccc(C(F)(F)F)c1)c1ccccc1 (stereo unspecified),11*,-12,-9.4*,i,-10*,27,KCNQ1 block val=104*;CHO Tl flux=0.4;KCNQ1 ephys val=+;KCNQ2 spec=72%*;KCNQ1 KCNE1 spec=116%*;KCNK9 block conf=64%*;Kir2-1 spec=i;HEK293 Tl ctr=44%*;KCNK3 confirm=128*;KCNK3 uninduced=0.13*
CCOC(=O)N1CCC(n2c(SCC(=O)Nc3ccccc3OC)nc3ccccc3c2=O)CC1,6*,-8,-8.9*,i,i,14,KCNQ1 block val=82*;CHO Tl flux=0.38*;KCNQ2 spec=109%*;KCNQ1 KCNE1 spec=136%*;KCNK9 block conf=i;Kir2-1 spec=i;HEK293 Tl ctr=i;KCNK3 confirm=110*;KCNK3 uninduced=0.15*
COc1ccc(-n2cc(-c3ccccc3)c3c(N4CC(C)OC(C)C4)ncnc32)cc1 (stereo unspecified),12*,-35,-11*,i,i,-16,KCNQ1 block val=121*;CHO Tl flux=0.41;KCNQ1 ephys val=i;KCNQ2 spec=142%*;KCNQ1 KCNE1 spec=170%*;KCNK3 confirm=114*;KCNK3 uninduced=0.13*
Cc1ccc(N/C(N)=N/c2nc(C)cc(N3CCCCC3)n2)c(C)c1,10*,-23,-12*,i,i,36,KCNQ1 block val=91*;CHO Tl flux=0.41;KCNQ1 ephys val=+;KCNQ2 spec=90%*;KCNQ1 KCNE1 spec=51%*;KCNK3 confirm=116*;KCNK3 uninduced=i

# Screening data as filed in PubChem.
